Shown is part of a subset that was picked to be rich in hits.
Dyrk1A ADPGlo: rat Dyrk1A kinase inhibitors, primary screen, biochemical, single point, plate reader. Dual specificity tyrosine-phosphorylation-regulated kinase 1A (Rattus norvegicus), Q63470. ADP-Glo luminescence, NFATc1 peptide. inhibition, % at 12.5 µM. 310,000 compounds, 0.43% hits. AID 504441, 2011; in the data active means inhibition above about 50%
STK33 inh: inhibitors of purified STK33 kinase, primary screen, biochemical, ADP-Glo luminescence, homogeneous, cell-free; Serine/threonine-protein kinase 33 (Homo sapiens), Q9BYT3; MBP phosphorylation; inhibition, % at 10 µM; 320,000 compounds, 0.073% hits; AID 2661, 2010;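 active means inhibition at or above 25%, using the most active replicate where run in duplicate; inactive means inhibition below 25%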
GSK3B inh: human GSK3beta kinase inhibitors, primary screen, biochemical, cell-free homogeneous, HTS | Glycogen synthase kinase-3 beta (Homo sapiens), P49841 | GST-GSK3beta kinase, ADP-Glo luminescence, 60 min; active compounds read low | activity score (negative = inhibition), % at 10 µM | 300,000 compounds, 0.038% hits | AID 2097, 2009;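 active means more than half of replicate wells score below -50%, meaning over 50% inhibition versus plate controls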
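Test system: GST-tagged human GSK3beta kinase, cell-free; evaluation: activity score scaled between in-plate DMSO and GW8510 controls; measured by: ADP-Glo luminescence; incubation: 60 min reaction, RT; benchmarks: DMSO and 20 µM GW8510; reagent: peptide substrate plus 25 µM ATP (final); medium: Tris/MgCl2 kinase buffer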
GSK3A inh: blockers of GSK3A enzyme activity – biochemical, luminescence, cell-free homogeneous, HTS, primary screen; Glycogen synthase kinase-3 alpha (Homo sapiens), P49840; 320,000 compounds, 0.1% hits; GSK-3 alpha kinase, ADP-Glo luminescence, 60 min; inhibition, % at 10 µM;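 active means more than half of replicates show inhibition above 20%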;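 further: GST-tagged GSK-3 alpha with peptide substrate and 25 µM ATP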
Target sequence (P49840 whole entry, looked up): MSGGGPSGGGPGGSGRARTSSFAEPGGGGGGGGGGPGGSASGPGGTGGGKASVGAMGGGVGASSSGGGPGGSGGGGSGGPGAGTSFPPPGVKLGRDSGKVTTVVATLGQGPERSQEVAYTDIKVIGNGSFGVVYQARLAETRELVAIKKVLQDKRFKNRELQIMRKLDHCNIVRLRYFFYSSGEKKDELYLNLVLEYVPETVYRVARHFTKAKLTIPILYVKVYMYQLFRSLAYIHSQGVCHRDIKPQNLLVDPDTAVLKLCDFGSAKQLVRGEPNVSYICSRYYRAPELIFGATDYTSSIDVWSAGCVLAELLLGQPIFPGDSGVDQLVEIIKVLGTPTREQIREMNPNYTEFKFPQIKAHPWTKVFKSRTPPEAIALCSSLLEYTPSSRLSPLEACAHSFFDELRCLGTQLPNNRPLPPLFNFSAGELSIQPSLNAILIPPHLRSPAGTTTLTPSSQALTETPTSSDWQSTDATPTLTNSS
Dyrk1A artifact: ADP-Glo luciferase interference without Dyrk1A, dose response, artefact control for Dyrk1A inhibitor project, biochemical, luminescence, cherry-pick, set 02. ADP-Glo luciferase artifact assay, no Dyrk1A. AID 588348, 2011. shares compounds with Dyrk1A ADPGlo. 1,300 tested, under 10 active. AC50, µM (series often up to 12 µM);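 active means fitted half-maximal dose AC50 no more than ten times the top valid tested dose, with luminescence dropping as dose rises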
Numbers stand for hits; n = inactive; x = no result shown.

SMILES	Dyrk1A ADPGlo	STK33 inh	GSK3B inh	GSK3A inh	Dyrk1A artifact
NC(=O)c1cc2ccccc2oc1=NCc1ccccc1	68.4	n	n	n	n
Cc1ccccc1C(=O)NNC(=O)CCCCC(=O)NNC(=O)c1ccccc1C	65.8	n	n	n	n
CCC(C)CCN1C(Nc2ccccc2)=NC[C@@H]1Cc1ccccc1 (stereo partly drawn)	57	n	n	n	n
NC(=O)c1c(NC(=O)c2ccc(N3C(=O)CCC3=O)cc2)sc2c1CCCC2	60	n	x	n	n
CCn1c(SCC(=O)Nc2nccs2)nnc1C1CC1	n	n	n	n	x
CCOC(=O)c1c(NC(=O)COC(=O)CCOc2ccccc2C)sc(C(=O)NC)c1C	x	x	n	n	x
Nc1nc(Nc2cccc(F)c2)nc2ccccc12	74.4	n	n	n	n
COc1ccc(C(=O)N(Cc2nc(-c3ccc(C)cc3)no2)C(C)C)cc1OC	61	n	n	n	n
CCCN1CCN(c2ncnc3scc(C4COc5ccccc5O4)c23)CC1 (stereo not drawn)	57	n	n	n	n
COc1cccc(-c2nnc3sc(C4CCCCC4)nn23)c1	53	n	n	n	n
O=C(Nc1cccc2ccccc12)N(CCO)C1CCS(=O)(=O)C1 (stereo not drawn)	n	n	n	n	x
Oc1ccc(-c2csc(-c3cccnc3)n2)cc1O	50.9	n	n	n	n
COc1ccc(OC)c(N=c2oc3cc(O)ccc3cc2C(N)=O)c1	81.0	n	n	n	n
COc1ccc2nc(NC(C)=O)sc2c1	n	n	n	n	x
O=C(Nc1ccc(F)cc1)C(=O)c1c(O)[nH]c2ccc([N+](=O)[O-])cc12	57	n	n	n	n
COc1ccccc1CN1CC(C(=O)NCCN2CCOC2=O)CCC1=O (stereo not drawn)	n	n	n	x	x
Cc1ccnc(Nc2nc(-c3ccc(O)c(O)c3)cs2)c1	54	n	x	n	n
Nc1nc(NCc2ccccc2)nc(NCCO)c1[N+](=O)[O-]	x	n	n	n	x
O=C(Nc1nnc(CSCc2ccc(Cl)cc2)s1)c1cccc([N+](=O)[O-])c1	n	n	n	n	x
CC1CCc2sc(NC(=O)c3ccc(N4C(=O)CCC4=O)cc3)c(C(N)=O)c2C1 (stereo not drawn)	n	n	n	n	x
CCCc1c(OCCCOc2ccc(OCC(=O)O)cc2)ccc(C(C)=O)c1O	n	n	x	n	x
Cc1ccccc1C(=O)NNC(=O)Cc1cccc2ccccc12	n	n	n	n	x
Cc1ccc(NCC(=O)N=Nc2c(O)[nH]c3ccc([N+](=O)[O-])cc23)cc1	x	n	n	n	x
COC(=O)CSc1ncnc2c1sc1nc3c(cc12)COC(C)(C)C3	n	n	n	n	x
COc1ccc(/C=N/n2c(-c3ccccc3)n[nH]c2=S)cc1	n	n	n	n	x
SMILES	Dyrk1A ADPGlo	STK33 inh	GSK3B inh	GSK3A inh	Dyrk1A artifact
Nc1nc(N)c2c(ccc3nccc32)[nH]1	55	n	n	n	n
N#Cc1c(N)nc2c3c(sc(=N)c2c1N)NC(=O)CC3c1c(F)cccc1Cl (stereo not drawn)	67	n	n	n	n
Cc1cc(NC(=O)COC(=O)c2ccco2)no1	x	n	n	n	x
CCN(CC)CCNC(=O)c1ccc(NC(=O)Cc2ccc(OC)c(S(=O)(=O)N3CCOCC3)c2)cc1	n	x	x	x	x
COc1ccc(Nc2ncnc3ccccc23)c(OC)c1	n	n	n	n	x
NC(=O)c1cc(Br)cc2c3c([nH]c12)CCCC3	55	n	n	n	n
Cc1cc(Cl)ccc1OCC(=O)N(Cc1ccco1)c1c(N)n(Cc2ccccc2)c(=O)[nH]c1=O	n	x	x	x	x
Oc1cccc(NC(=S)N=Nc2c(O)[nH]c3ccccc23)c1	51	n	n	x	n
c1cncc(-c2ccc3[nH]ccc3c2)c1	54.8	n	x	n	n
O=[N+]([O-])c1ccc2c(c1)C(=NO)c1cc(F)ccc1-2	68	x	x	x	n
O=C1[C@H]2[C@H](C=CC[C@H]2C(=O)N2CCOCC2)CCN1Cc1ccccc1	53	n	n	n	n
Cc1cc2oc3cc(NCCC4CCCN4C)ccc3c(=O)c2cc1C (stereo not drawn)	n	n	n	n	x
Cc1cc(=O)oc2ccc(OC(=O)c3cccc(S(=O)(=O)N4CCOCC4)c3)cc12	54	n	n	n	n
O=C(CSc1n[nH]c(=O)n1-c1ccc2c(c1)OCCO2)Nc1ccccc1	n	n	n	n	x
COc1ccc(Nc2nc(N)c([N+](=O)[O-])c(NCc3ccccc3)n2)cc1	n	n	n	n	x
